ChEMBL document CHEMBL3124861, “Application of ProTide technology to gemcitabine: a successful approach to overcome the key cancer resistance mechanisms leads to a new agent (NUC-1031) in clinical development” (J Med Chem, 2014)
Activity calls are given as the source filed them. The rule behind the calls is not given here.

Assays:
CCRF-CEM = test: Cytostatic activity against human CEM cells after 72 hrs by coulter counter analysis; type: functional, cell-based
Outline: (§1)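 Tumor cell proliferation assay with murine leukemia and human T-lymphoblast cells. IC50 is the concentration that inhibits proliferation by 50%. Values are means of at least two independent experiments.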

L1210 = test: Cytostatic activity against mouse L1210 cells after 48 hrs by coulter counter analysis; type: functional, cell-based; settings: L1210, 48 h; outline: as §1
MIA PaCa-2 [1] = test: Ratio of gemcitabine IC50 to compound IC50 for human MIAPaCa2 cells after 72 hrs by MTS assay; type: functional
BXPC-3 [2] = test: Cytostatic activity against human BxPC3 cells after 72 hrs by MTS assay; type: functional, cell-based; settings: BXPC-3, 72 h
Outline: (§2)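 Pancreatic carcinoma cell proliferation assay. IC50 is the concentration that inhibits tumor cell proliferation by 50%. Values are means of at least two independent experiments.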

MIA PaCa-2 [3] = test: Cytostatic activity against human MIAPaCa2 cells after 72 hrs by MTS assay; type: functional, cell-based; settings: MIA PaCa-2, 72 h; outline: as §2
[4] = Half life in human hepatocytes at 1 uM; type: ADME, cell-based, Hepatocyte
Outline: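 Compounds incubated with human hepatocytes. Half-life determined.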

[5] = Metabolic stability in human liver microsomes assessed as compound remaining at 0.5 uM after 1 hr by HPLC-Ms/Ms analysis; type: ADME; settings: read-out: Stability
Outline: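 Compounds incubated with human liver microsomes for 1 h. Percentage of parent remaining measured.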

BXPC-3 [6] = test: Ratio of gemcitabine IC50 to compound IC50 for human BxPC3 cells after 72 hrs by MTS assay; type: functional
Cytidine deaminase [7] = target: T1, Cytidine deaminase (Homo sapiens, UniProt P32320); test: Drug degradation assessed as recombinant human cytidine deaminase-mediated dFdU formation at 100 uM measured within 2 mins by UV absorption spectroscopic analysis; type: ADME
T1 sequence (P32320 whole entry): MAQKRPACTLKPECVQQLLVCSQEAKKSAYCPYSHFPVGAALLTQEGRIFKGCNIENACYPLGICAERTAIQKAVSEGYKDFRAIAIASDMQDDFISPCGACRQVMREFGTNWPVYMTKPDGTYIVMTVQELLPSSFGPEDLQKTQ
Outline: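 Compound or gemcitabine incubated with cytidine deaminase. UV absorption scanned at 220–350 nm over 30 min. Deamination to dFdU is read as an absorbance shift from 267 to 257 nm.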

MIA PaCa-2 [8] = test: Antitumor activity against human MIAPaCa2 cells xenografted in Balb/c nude mouse assessed as tumor growth inhibition at 0.076 mmol/kg, ip measured on day 7; type: functional, organism-based
[9] = Cytotoxicity against human RT112 cells assessed as cell viability by MTT assay in absence of dCK substrate deoxycytidine; type: functional, cell-based; settings: RT-112
Outline: (§3)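 RT112 cancer cells were grown with the test agent, with or without 2′-deoxycytidine as a competing dCK substrate to mimic dCK down-regulation. Viable cells were counted by colorimetric MTT assay, and EC50 was taken as the concentration blocking proliferation by 50%.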

[10] = Prodrug activation in human BxPC3 cells assessed as formation of dFdCTP after 24 hrs in presence of dCK inhibitor 2T2D; type: cell-based; settings: bxpc-3, 24 h
Outline: (§4)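 Pancreatic cells were exposed to the agent for 24 h, with or without a dCK inhibitor or the hENT1 inhibitor NBTI. Intracellular dFdCTP was measured by UPLC-MS/MS on a C18 column. Elution used a 10 mM ammonium acetate/acetonitrile gradient at 700 μL/min. Detection was by triple-quadrupole heated electrospray, transition m/z 502.0→159.0 at 37 V collision energy.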

[11] = Cytotoxicity against human PANC1 cells assessed as cell viability by MTT assay in absence of hENT1 inhibitor dipyridamole; type: functional, cell-based; settings: PANC-1
Outline: (§5)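 PANC1 pancreatic cancer cells were grown with the test agent, with or without dipyridamole to block hENT1 nucleoside transport. Viable cells were counted by colorimetric MTT assay, and EC50 was taken as the concentration blocking proliferation by 50%.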

[12] = Prodrug activation in human BxPC3 cells assessed as formation of dFdCTP after 24 hrs in presence of hENT1 inhibitor NBTI; type: cell-based; settings: bxpc-3, 24 h; outline: as §4
Mus musculus [13] = test: Toxicity in Balb/c nude mouse xenografted with human BxPC3 cells assessed as change in body weight at 0.19 to 0.076 mmol/kg, ip administered 2 times per week for 2 weeks measured every week during compound treatment; type: organism-based, BXPC-3; settings: in vivo, 336 h
RT-112 = test: Ratio of EC50 for human RT112 cells in presence of dCK substrate deoxycytidine to EC50 for human RT112 cells in absence of dCK substrate deoxycytidine; type: functional
Outline: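 RT112 cells exposed to compound with or without the dCK substrate 2′-deoxycytidine, which competes for dCK activity. Viable cells counted by colorimetric MTT assay. EC50 is the concentration blocking cell proliferation, compared between the two conditions.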

BXPC-3 [14] = test: Antitumor activity against human BxPC3 cells xenografted in Balb/c nude mouse assessed as tumor growth inhibition at 0.19 mmol/kg, ip administered every week for 3 weeks; type: functional, organism-based
MIA PaCa-2 [15] = test: Antitumor activity against human MIAPaCa2 cells xenografted in Balb/c nude mouse assessed as tumor growth inhibition at 0.19 mmol/kg, ip administered every week for 3 weeks; type: functional, organism-based
[16] = Prodrug activation in human MIAPaCa2 cells assessed as formation of dFdCTP after 24 hrs in presence of hENT1 inhibitor NBTI; type: cell-based; settings: mia paca-2, 24 h; outline: as §4
[17] = Cytotoxicity against human PANC1 cells assessed as cell viability by MTT assay in presence of hENT1 inhibitor dipyridamole; type: functional, cell-based; settings: PANC-1; outline: as §5
[18] = Cytotoxicity against human RT112 cells assessed as cell viability by MTT assay in presence of dCK substrate deoxycytidine; type: functional, cell-based; settings: RT-112; outline: as §3
[19] = Prodrug activation in human MIAPaCa2 cells assessed as formation of dFdCTP after 24 hrs in presence of dCK inhibitor 2T2D; type: cell-based; settings: mia paca-2, 24 h; outline: as §4
Mus musculus [20] = test: Toxicity in Balb/c nude mouse xenografted with human MIAPaCa2 cells assessed as change in body weight at 0.19 to 0.076 mmol/kg, ip administered 2 times per week for 2 weeks measured every week during compound treatment relative to vehicle-treated control; type: organism-based, MIA PaCa-2; settings: in vivo, 336 h
Serum [21] = test: Prodrug activation in rat serum assessed as formation of (S)-2-((((2R,3R,5R)-5-(4-amino-2-oxopyrimidin-1(2H)-yl)-4,4-difluoro-3-hydroxytetrahydrofuran-2-yl)methoxy)oxidophosphorylamino)propanoate at 5 mg measured after 6.5 mins by [31P]-NMR spectroscopic analysis; type: cell-free
Outline: (§6)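 The prodrug was incubated in human or rat serum and followed over time by 31P NMR. Metabolites were assigned by chemical shift. Human serum spectra were resolved by Lorentz-Gauss deconvolution.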

[22] = Prodrug activation assessed as carboxypeptidase Y (unknown origin)-mediated formation of (S)-2-((((2R,3R,5R)-5-(4-amino-2-oxopyrimidin-1(2H)-yl)-4,4-difluoro-3-hydroxytetrahydrofuran-2-yl)methoxy)oxidophosphorylamino)propanoate at 3 mg measured within 12 hrs by [31P]-NMR spectroscopic analysis
Outline: (§7)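 The prodrug was dissolved in acetone-d6 with Trizma buffer (pH 7.6). A blank spectrum was recorded at 25 °C, then carboxypeptidase Y was added. Conversion was followed by 31P NMR spectra recorded over time, with peaks assigned by chemical shift.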

Cytidine deaminase [23] = target: T1, Cytidine deaminase; test: Drug degradation assessed as recombinant human cytidine deaminase-mediated dFdU formation at 100 uM measured at 30 mins by UV absorption spectroscopic analysis; type: ADME; settings: 0.5 h
Outline: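 The nucleoside or prodrug was incubated with cytidine deaminase for 30 min. Deamination was followed by UV absorbance spectra recorded between 220 and 350 nm.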

[24] = Prodrug activation assessed as carboxypeptidase Y (unknown origin)-mediated formation of (2S)-2-((((2R,3R,5R)-5-(4-amino-2-oxopyrimidin-1(2H)-yl)-4,4-difluoro-3-hydroxytetrahydrofuran-2-yl)methoxy)(phenoxy)phosphorylamino)propanoate at 3 mg measured within 10 mins by [31P]-NMR spectroscopic analysis; outline: as §7
Serum [25] = test: Prodrug activation in human serum assessed as formation of (S)-2-((((2R,3R,5R)-5-(4-amino-2-oxopyrimidin-1(2H)-yl)-4,4-difluoro-3-hydroxytetrahydrofuran-2-yl)methoxy)oxidophosphorylamino)propanoate at 5 mg measured after 5.5 hrs by [31P]-NMR spectroscopic analysis; type: cell-free; outline: as §6
[26] = Prodrug activation assessed as carboxypeptidase Y (unknown origin)-mediated formation of (S)-2-((((2R,3R,5R)-5-(4-amino-2-oxopyrimidin-1(2H)-yl)-4,4-difluoro-3-hydroxytetrahydrofuran-2-yl)methoxy)oxidophosphorylamino)propanoate at 3 mg measured after 10 mins by [31P]-NMR spectroscopic analysis; outline: as §7

C[C@H](NP(=O)(OC[C@H]1O[C@@H](n2ccc(N)nc2=O)C(F)(F)[C@@H]1O)Oc1ccccc1)C(=O)OC1CCCCC1 (stereo not given in full)
IC50 (CCRF-CEM): 0.42 µM | IC50 (L1210): 0.6 µM

C[C@H](NP(=O)(OC[C@H]1O[C@@H](n2ccc(N)nc2=O)C(F)(F)[C@@H]1O)Oc1cccc2ccccc12)C(=O)OC1CCCC1 (stereo not given in full)
IC50 (CCRF-CEM): 0.11 µM | Ratio IC50 (MIA PaCa-2 [1]): 2 | IC50 (BXPC-3 [2]): 0.15 µM | IC50 (L1210): 0.18 µM | IC50 (MIA PaCa-2 [3]): 0.46 µM

CCCCCOC(=O)[C@H](C)NP(=O)(OC[C@H]1O[C@@H](n2ccc(N)nc2=O)C(F)(F)[C@@H]1O)Oc1cccc2ccccc12 (stereo not given in full)
IC50 (CCRF-CEM): 0.073 µM | IC50 (L1210): 0.03 µM

CCCCCCOC(=O)[C@H](C)NP(=O)(OC[C@H]1O[C@@H](n2ccc(N)nc2=O)C(F)(F)[C@@H]1O)Oc1cccc2ccccc12 (stereo not given in full)
IC50 (CCRF-CEM): 0.075 µM | IC50 (L1210): 0.022 µM

CCCCCOC(=O)C(C)(C)NP(=O)(OC[C@H]1O[C@@H](n2ccc(N)nc2=O)C(F)(F)[C@@H]1O)Oc1cccc2ccccc12 (stereo not given in full)
IC50 (CCRF-CEM): 0.13 µM | IC50 (L1210): 0.16 µM

C[C@H](NP(=O)(OC[C@H]1O[C@@H](n2ccc(N)nc2=O)C(F)(F)[C@@H]1O)Oc1ccccc1)C(=O)OCC(C)(C)C (stereo not given in full)
IC50 (CCRF-CEM): 0.44 µM | IC50 (BXPC-3 [2]): 0.36 µM | IC50 (L1210): 0.39 µM | IC50 (MIA PaCa-2 [3]): 1.41 µM

CC(C)OC(=O)[C@H](C)NP(=O)(OC[C@H]1O[C@@H](n2ccc(N)nc2=O)C(F)(F)[C@@H]1O)Oc1ccccc1 (stereo not given in full)
IC50 (CCRF-CEM): > 5 µM | IC50 (BXPC-3 [2]): > 5 µM | IC50 (L1210): > 5 µM | IC50 (MIA PaCa-2 [3]): > 5 µM

C[C@H](NP(=O)(OC[C@H]1O[C@@H](n2ccc(N)nc2=O)C(F)(F)[C@@H]1O)Oc1cccc2ccccc12)C(=O)OCc1ccccc1 (stereo not given in full)
IC50 (CCRF-CEM): 0.1 µM | half-life at 1 µM [4]: 1.32 h | remaining at 1 h, 0.5 µM [5]: 1% | Ratio IC50 (MIA PaCa-2 [1]): 2 | Ratio IC50 (BXPC-3 [6]): 2 | IC50 (BXPC-3 [2]): 0.24 µM | IC50 (L1210): 0.035 µM | IC50 (MIA PaCa-2 [3]): 0.57 µM

CCCCCCOC(=O)[C@H](C)NP(=O)(OC[C@H]1O[C@@H](n2ccc(N)nc2=O)C(F)(F)[C@@H]1O)Oc1ccccc1 (stereo not given in full)
IC50 (CCRF-CEM): 0.081 µM | IC50 (L1210): 0.016 µM

CCCCCOC(=O)[C@H](C)NP(=O)(OC[C@H]1O[C@@H](n2ccc(N)nc2=O)C(F)(F)[C@@H]1O)Oc1ccccc1 (stereo not given in full)
IC50 (CCRF-CEM): 0.08 µM | IC50 (L1210): 0.024 µM

C[C@H](NP(=O)(OC[C@H]1O[C@@H](n2ccc(N)nc2=O)C(F)(F)[C@@H]1O)Oc1cccc2ccccc12)C(=O)OC1CCCCC1 (stereo not given in full)
IC50 (CCRF-CEM): 0.14 µM | IC50 (L1210): 0.32 µM

Nc1ccn([C@@H]2O[C@H](CO)[C@@H](O)C2(F)F)c(=O)n1 [GEMCITABINE]
Stability (Cytidine deaminase [7]): Unstable | TGI (MIA PaCa-2 [8]): Active | EC50 [9]: 0.0014 µM | IC50 (CCRF-CEM): 0.086 µM | Drug metabolism [10]: Not Active | EC50 [11]: 611 µM | Drug metabolism [12]: Not Active | Activity (Mus musculus [13]): Non-toxic | Ratio EC50 (RT-112): 75 | TGI (BXPC-3 [14]): inactive | TGI (MIA PaCa-2 [15]): Active | Drug metabolism [16]: Not Active | EC50 [17]: > 2000 µM | EC50 [18]: 0.105 µM | IC50 (BXPC-3 [2]): 0.67 µM | IC50 (MIA PaCa-2 [3]): 1.04 µM | Drug metabolism [19]: Not Active

C[C@H](NP(=O)(OC[C@H]1O[C@@H](n2ccc(N)nc2=O)C(F)(F)[C@@H]1O)Oc1ccccc1)C(=O)OCc1ccccc1 (stereo not given in full) [FOSGEMCITABINE PALABENAMIDE]
Activity (Mus musculus [20]): < 4% | TGI (MIA PaCa-2 [8]): Active | EC50 [9]: 0.0002 µM | IC50 (CCRF-CEM): 0.1 µM | Drug metabolism [10]: Active | EC50 [11]: 190 µM | Drug metabolism (Serum [21]): Active | Drug metabolism [22]: Active | Stability (Cytidine deaminase [23]): Stable | Drug metabolism [12]: Active | Activity (Mus musculus [13]): Non-toxic | TGI (BXPC-3 [14]): Active | TGI (MIA PaCa-2 [15]): Active | Drug metabolism [16]: Active | EC50 [17]: 162 µM | Drug metabolism [24]: Active | EC50 [18]: 0.0007 µM | Drug metabolism (Serum [25]): Active | Drug metabolism [26]: Active | IC50 (BXPC-3 [2]): 0.15 µM | IC50 (L1210): 0.035 µM | IC50 (MIA PaCa-2 [3]): 0.44 µM | Drug metabolism [19]: Active
